Results published in ChEMBL document CHEMBL1629690, “Development of hexadecyloxypropyl tenofovir (CMX157) for treatment of infection caused by wild-type and nucleoside/nucleotide-resistant HIV” (Antimicrob Agents Chemother, 2010).

tested on: Human immunodeficiency virus 1; test: Antiviral activity against HIV1 71361-1 harboring reverse transcriptase 65R mutant gene infected in human PBMC by ELISA; format: functional, organism-based; conditions: Human immunodeficiency virus 1, 71361-1
Summary of the method: (§1)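 Fresh PBMCs pooled from at least two HIV- and HBV-seronegative donors, stimulated with PHA 4 μg/ml for 48–72 h and kept in rhIL-2 20 U/ml. Seeded at 5 × 10^4 cells/well and infected with RT-mutant HIV-1 clones at MOI ~0.1. Nine compound concentrations, triplicate wells, 7-day incubation. EC50 reported as mean ± SD of one to three independent experiments.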

SMILES	EC50
Cc1cn([C@H]2C[C@H](N=[N+]=[N-])[C@@H](CO)O2)c(=O)[nH]c1=O [ZIDOVUDINE]	2.7 nM

tested on: Human immunodeficiency virus 1; test: Antiviral activity against HIV1 isolate 194 harboring reverse transcriptase M41L/T215Y/M184V mutant gene by phenosense assay; format: functional, organism-based; conditions: Human immunodeficiency virus 1, isolate 194
Summary of the method: (§2)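 Recombinant-virus PhenoSense HIV assay run on a panel of 30 NRTI-resistant HIV-1 mutants and two wild-type viruses. Each virus is tested across increasing drug concentrations to give an inhibition curve and EC50. Fold change is the test recombinant EC50 divided by the EC50 of the drug-sensitive wild-type reference virus.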

SMILES	EC50
Cc1cn([C@H]2C[C@H](N=[N+]=[N-])[C@@H](CO)O2)c(=O)[nH]c1=O [ZIDOVUDINE]	180 nM

tested on: Human immunodeficiency virus 1; test: Antiviral activity against HIV1 isolate 070 harboring reverse transcriptase 65R/S68G mutant gene by phenosense assay; format: functional, organism-based; conditions: Human immunodeficiency virus 1, isolate 070; summary of the method: as §2

SMILES	EC50
Cc1cn([C@H]2C[C@H](N=[N+]=[N-])[C@@H](CO)O2)c(=O)[nH]c1=O [ZIDOVUDINE]	12 nM

tested on: Human immunodeficiency virus 1; test: Antiviral activity against HIV1 isolate 206 harboring reverse transcriptase D67N/K70R mutant gene by phenosense assay; format: functional, organism-based; conditions: Human immunodeficiency virus 1, isolate 206
Summary of the method: (§3)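 PhenoSense HIV recombinant virus assay: patient-derived HIV-1 with major NRTI resistance mutations tested against increasing drug concentrations to give inhibition curves. EC50 is the concentration giving 50% inhibition. Fold change is the test recombinant EC50 divided by the EC50 of a drug-sensitive wild-type reference virus. Panel of 30 NRTI-resistant isolates plus two wild-type viruses.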

SMILES	EC50
Cc1cn([C@H]2C[C@H](N=[N+]=[N-])[C@@H](CO)O2)c(=O)[nH]c1=O [ZIDOVUDINE]	770 nM

tested on: Human immunodeficiency virus 1; test: Antiviral activity against HIV1 isolate 174 harboring reverse transcriptase M184V mutant gene obtained as site-directed mutant of NL4-3 by phenosense assay relative to wild type; format: functional; conditions: not given; summary of the method: as §2

SMILES	fold change (FC)
Cc1cn([C@H]2C[C@H](N=[N+]=[N-])[C@@H](CO)O2)c(=O)[nH]c1=O [ZIDOVUDINE]	0.34

tested on: Human immunodeficiency virus 1; test: Antiviral activity against HIV1 4755-5 harboring reverse transcriptase 41L/44D/67N/69D/118I/210W/215Y/184V mutant gene infected in human PBMC by ELISA; format: functional, organism-based; conditions: Human immunodeficiency virus 1, 4755-5; summary of the method: as §1

SMILES	EC50
Cc1cn([C@H]2C[C@H](N=[N+]=[N-])[C@@H](CO)O2)c(=O)[nH]c1=O [ZIDOVUDINE]	100 nM

tested on: Human immunodeficiency virus 1; test: Antiviral activity against HIV1 isolate 153 harboring reverse transcriptase L74V mutant gene by phenosense assay relative to wild type; format: functional; conditions: not given; summary of the method: as §2

SMILES	fold change (FC)
Cc1cn([C@H]2C[C@H](N=[N+]=[N-])[C@@H](CO)O2)c(=O)[nH]c1=O [ZIDOVUDINE]	0.41

tested on: Human immunodeficiency virus 1; test: Antiviral activity against HIV1 isolate 215 harboring reverse transcriptase D67N/K70E mutant gene by phenosense assay relative to wild type; format: functional; conditions: not given; summary of the method: as §3

SMILES	fold change (FC)
Cc1cn([C@H]2C[C@H](N=[N+]=[N-])[C@@H](CO)O2)c(=O)[nH]c1=O [ZIDOVUDINE]	0.21

tested on: Human immunodeficiency virus 1; test: Antiviral activity against HIV1 isolate 067 harboring reverse transcriptase A62V/D67G/T69SVG/V75I/T215I mutant gene by phenosense assay relative to wild type; format: functional; conditions: not given; summary of the method: as §2

SMILES	fold change (FC)
Cc1cn([C@H]2C[C@H](N=[N+]=[N-])[C@@H](CO)O2)c(=O)[nH]c1=O [ZIDOVUDINE]	>920

tested on: Human immunodeficiency virus 1; test: Antiviral activity against HIV1 isolate 192 harboring reverse transcriptase M41L/T215Y mutant gene by phenosense assay; format: functional, organism-based; conditions: Human immunodeficiency virus 1, isolate 192; summary of the method: as §2

SMILES	EC50
Cc1cn([C@H]2C[C@H](N=[N+]=[N-])[C@@H](CO)O2)c(=O)[nH]c1=O [ZIDOVUDINE]	560 nM

tested on: Human immunodeficiency virus 1; test: Antiviral activity against HIV1 isolate 200 harboring reverse transcriptase M41L/L210W/T215Y mutant gene by phenosense assay relative to wild type; format: functional; conditions: not given; summary of the method: as §2

SMILES	fold change (FC)
Cc1cn([C@H]2C[C@H](N=[N+]=[N-])[C@@H](CO)O2)c(=O)[nH]c1=O [ZIDOVUDINE]	100

tested on: Human immunodeficiency virus 1; test: Antiviral activity against HIV1 1617-1 harboring reverse transcriptase 69K/70G/75I/77L/116Y/151M/184V mutant gene infected in human PBMC by ELISA; format: functional, organism-based; conditions: Human immunodeficiency virus 1, 1617-1; summary of the method: as §1

SMILES	EC50
Cc1cn([C@H]2C[C@H](N=[N+]=[N-])[C@@H](CO)O2)c(=O)[nH]c1=O [ZIDOVUDINE]	> 340 nM

tested on: Human immunodeficiency virus 1; test: Antiviral activity against HIV1 isolate 160 harboring reverse transcriptase S68G/V75(I/T)/F77L/Y115F/F116Y /Q151M mutant gene by phenosense assay relative to wild type; format: functional; conditions: not given; summary of the method: as §2

SMILES	fold change (FC)
Cc1cn([C@H]2C[C@H](N=[N+]=[N-])[C@@H](CO)O2)c(=O)[nH]c1=O [ZIDOVUDINE]	93

tested on: Human immunodeficiency virus 1; test: Antiviral activity against HIV1 7303-3 harboring reverse transcriptase 41L/44D/67N/69D/118I/210W/215Y mutant gene infected in human PBMC by ELISA; format: functional, organism-based; conditions: Human immunodeficiency virus 1, 7303-3; summary of the method: as §1

SMILES	EC50
Cc1cn([C@H]2C[C@H](N=[N+]=[N-])[C@@H](CO)O2)c(=O)[nH]c1=O [ZIDOVUDINE]	3000 nM

tested on: Human immunodeficiency virus 1; test: Antiviral activity against HIV1 isolate 061 harboring reverse transcriptase M41L/D67N/K70R/M184V/L210W/T215Y/K219E mutant gene by phenosense assay; format: functional, organism-based; conditions: Human immunodeficiency virus 1, isolate 061; summary of the method: as §2

SMILES	EC50
Cc1cn([C@H]2C[C@H](N=[N+]=[N-])[C@@H](CO)O2)c(=O)[nH]c1=O [ZIDOVUDINE]	2200 nM
